From ChEMBL document CHEMBL5678808, “Human target validation of phosphoinositide 3-kinase (PI3K)β: effects on platelets and insulin sensitivity, using AZD6482 a novel PI3Kβ inhibitor” (J Thromb Haemost, 2012) come the findings set out here.

Experiment [1] deals with Phosphatidylinositol 4,5-bisphosphate 3-kinase catalytic subunit beta isoform (Homo sapiens, UniProt P42338). Kind of experiment: Inhibition of recombinant human PI3Kbeta using PIP2 as substrate preincubated for 20 mins followed by substrate and ATP addition and measured after 20 mins by biotinylated-PIP3 based alphascreen assay. A general note: Bead proximity is the source of the signal in Alpha formats.
Chain of Phosphatidylinositol 4,5-bisphosphate 3-kinase catalytic subunit beta isoform (P42338 whole entry, canonical isoform): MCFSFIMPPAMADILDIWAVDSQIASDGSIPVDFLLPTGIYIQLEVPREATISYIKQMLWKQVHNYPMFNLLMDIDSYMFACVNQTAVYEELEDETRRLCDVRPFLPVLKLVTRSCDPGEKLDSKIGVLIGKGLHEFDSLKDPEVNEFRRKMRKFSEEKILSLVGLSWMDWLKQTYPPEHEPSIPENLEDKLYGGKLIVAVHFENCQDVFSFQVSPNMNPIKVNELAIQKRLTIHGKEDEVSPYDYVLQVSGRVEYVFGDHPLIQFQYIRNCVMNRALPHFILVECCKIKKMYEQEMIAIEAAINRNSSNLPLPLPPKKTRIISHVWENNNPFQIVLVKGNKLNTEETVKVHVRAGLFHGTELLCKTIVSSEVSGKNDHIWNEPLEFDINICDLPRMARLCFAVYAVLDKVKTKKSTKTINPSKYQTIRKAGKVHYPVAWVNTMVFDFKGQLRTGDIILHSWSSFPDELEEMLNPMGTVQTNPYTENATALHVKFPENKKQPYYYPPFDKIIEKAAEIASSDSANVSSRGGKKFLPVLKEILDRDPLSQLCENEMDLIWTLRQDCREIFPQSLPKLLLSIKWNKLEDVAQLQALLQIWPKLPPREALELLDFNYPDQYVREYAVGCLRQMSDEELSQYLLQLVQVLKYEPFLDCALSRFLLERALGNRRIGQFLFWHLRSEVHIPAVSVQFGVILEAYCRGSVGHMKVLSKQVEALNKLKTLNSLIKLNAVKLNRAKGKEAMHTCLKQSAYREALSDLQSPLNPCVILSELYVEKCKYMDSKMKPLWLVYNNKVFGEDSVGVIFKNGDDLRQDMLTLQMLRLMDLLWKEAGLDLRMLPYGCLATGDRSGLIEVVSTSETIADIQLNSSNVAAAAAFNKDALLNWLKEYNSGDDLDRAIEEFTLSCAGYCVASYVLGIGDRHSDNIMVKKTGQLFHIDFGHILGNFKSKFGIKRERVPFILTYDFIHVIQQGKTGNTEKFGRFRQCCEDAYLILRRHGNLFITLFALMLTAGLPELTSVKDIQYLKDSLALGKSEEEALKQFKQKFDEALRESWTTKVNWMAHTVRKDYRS

Experiment [2] has as its target Phosphatidylinositol 4,5-bisphosphate 3-kinase catalytic subunit alpha isoform (Homo sapiens, UniProt P42336). Kind of experiment: Inhibition of recombinant human PI3Kalpha using PIP2 as substrate preincubated for 20 mins followed by substrate and ATP addition and measured after 20 mins by biotinylated-PIP3 based alphascreen assay.
The test system of experiment [3] is Rattus norvegicus. Kind of experiment: Effect on insulin resistance in iv dosed Sprague-Dawley rat assessed as plasma concentration required to show relative HOMA index of 3. The experiment is classed as functional, organism-based.
For experiment [4], the species on record is Homo sapiens. The experiment in a line: Inhibition of PI3Kalpha/beta/gamma/delta in human platelet rich plasma assessed as reduction in ADP-induced platelet aggregation at 5 uM preincubated for 10 mins followed by ADP addition and measured after 5 mins by light transmission aggregometry. The experiment is classed as cell-free. Particulars: time 15.0 min. In outline: (§1)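 Venous blood from healthy human donors, citrate-anticoagulated; undiluted platelet-rich plasma tested in an in-house 96-well plate light transmission aggregometry assay. Agonist concentration-response curves run without and with inhibitor. Values are means, n = 4.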

The species entered for experiment [5] is Homo sapiens. Kind of experiment: Inhibition of PI3Kalpha/beta/gamma/delta in human platelet rich plasma assessed as reduction in collagen-induced platelet aggregation at 5 uM preincubated for 10 mins followed by collagen addition and measured after 10 mins by light transmission aggregometry. The experiment is classed as cell-free. The settings on record: time 20.0 min. The gist of the method: as §1

Experiment [6] is filed under the species Homo sapiens. The experiment in a line: Inhibition of PI3Kalpha/beta/gamma/delta in human platelet rich plasma assessed as reduction in TRAP-induced platelet aggregation at 5 uM preincubated for 10 mins followed by TRAP addition and measured after 5 mins by light transmission aggregometry. The experiment is classed as cell-free. The settings on record: time 15.0 min. In outline:
as §1

The source made the active and inactive calls. The rule behind the calls is not given here.

Chain of Phosphatidylinositol 4,5-bisphosphate 3-kinase catalytic subunit alpha isoform (P42336 whole entry, canonical isoform): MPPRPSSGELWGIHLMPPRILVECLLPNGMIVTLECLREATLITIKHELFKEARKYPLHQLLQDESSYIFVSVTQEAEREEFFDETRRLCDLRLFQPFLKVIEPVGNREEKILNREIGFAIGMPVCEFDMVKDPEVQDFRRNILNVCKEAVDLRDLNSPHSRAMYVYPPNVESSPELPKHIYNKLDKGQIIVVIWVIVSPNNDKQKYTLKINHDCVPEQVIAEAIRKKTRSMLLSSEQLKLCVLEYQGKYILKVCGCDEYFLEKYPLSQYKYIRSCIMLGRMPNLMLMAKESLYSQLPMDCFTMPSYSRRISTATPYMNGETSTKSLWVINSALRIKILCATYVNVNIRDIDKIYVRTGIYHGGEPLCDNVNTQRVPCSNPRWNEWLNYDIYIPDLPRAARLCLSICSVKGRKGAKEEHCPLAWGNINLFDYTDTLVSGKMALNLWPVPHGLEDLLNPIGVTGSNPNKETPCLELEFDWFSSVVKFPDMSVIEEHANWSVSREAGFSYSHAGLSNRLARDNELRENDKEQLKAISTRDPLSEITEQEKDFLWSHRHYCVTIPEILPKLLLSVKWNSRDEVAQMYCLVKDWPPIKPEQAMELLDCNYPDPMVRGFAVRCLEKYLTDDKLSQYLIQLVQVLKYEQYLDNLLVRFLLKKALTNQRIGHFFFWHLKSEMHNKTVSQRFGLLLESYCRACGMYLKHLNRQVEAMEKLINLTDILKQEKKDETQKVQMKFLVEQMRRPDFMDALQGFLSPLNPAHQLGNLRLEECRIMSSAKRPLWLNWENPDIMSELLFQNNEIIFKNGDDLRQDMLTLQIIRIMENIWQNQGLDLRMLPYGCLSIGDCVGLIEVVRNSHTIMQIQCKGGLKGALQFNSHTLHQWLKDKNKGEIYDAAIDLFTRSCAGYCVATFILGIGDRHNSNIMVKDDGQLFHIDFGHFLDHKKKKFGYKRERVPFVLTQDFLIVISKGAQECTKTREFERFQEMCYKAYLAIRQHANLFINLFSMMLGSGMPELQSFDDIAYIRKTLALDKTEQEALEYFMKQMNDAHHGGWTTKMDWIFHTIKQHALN

As to `CC(=O)Nc1nc(C)c(-c2cnc(Cl)c(NS(C)(=O)=O)c2)s1`, the IC50 worked out at 110 nM in experiment [1] and 10 nM in experiment [2]. In experiment [3], the Cp came to 0.3 µM.
As for `COC[C@H]1OC(=O)c2coc3c2[C@@]1(C)C1=C(C3=O)[C@@H]2CCC(=O)[C@@]2(C)C[C@H]1OC(C)=O`, the inhibition result in experiment [4], in experiment [5] and in experiment [6] was “Active” in each case.
Regarding `Cc1cc(C(C)Nc2ccccc2C(=O)O)c2nc(N3CCOCC3)cc(=O)n2c1` (stereo not given), the Cp in experiment [3] came to 30 µM.
`Cc1cc(F)ccc1Oc1cccc2c(=O)cc(N3CCOCC3)[nH]c12`: the concentration for half-maximal inhibition (IC50) in experiment [1] was determined as 160 nM; in experiment [2] it was 22800 nM. For the same compound, in experiment [3], the Cp is more than 40 µM.

By IC50 is commonly meant the concentration that gives 50% inhibition.
